Measurements: ChEMBL document CHEMBL1250425, “New antimalarials with a triterpenic scaffold from Momordica balsamina” (Bioorg Med Chem, 2010)

Assays:
Plasmodium falciparum [1] = assay: Antimalarial activity against chloroquine-sensitive Plasmodium falciparum 3D7 infected in erythrocytes after 48 hrs by SYBR Green 1-based fluorescence assay; format: functional, organism-based; conditions: 3D7, 48 h
How it was run: (§1)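 Parasites grown in fresh erythrocytes in RPMI 1640 with 25 mM HEPES, 6.8 mM hypoxanthine, 10% AlbuMAX II, 37 °C under 5% O2/3–5% CO2/N2. Compounds from DMSO stocks tested at 0.156–100 µg/mL in duplicate, with 1% parasitaemia ring stages at 2% haematocrit, 48 h at 37 °C. SYBR Green I lysis buffer added, 1 h dark at room temperature, fluorescence read at 485/535 nm, IC50 by nonlinear fit.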

MCF7 = assay: Cytotoxicity against human MCF7 cells after 24 hrs by MTT assay; format: cell-based; conditions: MCF7, 24 h
How it was run: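 MCF-7 grown in RPMI 1640 with 10% heat-inactivated horse serum, 2 mM L-glutamine, antibiotics; 5% CO2, 37 °C. 2 × 10^4 cells/well added to serially diluted compound, 24 h at 37 °C; MTT (5 mg/mL stock) 4 h, then 10% SDS overnight; OD 550 nm (ref 630 nm). Growth inhibition vs cell and medium controls; IC50 as mean ± SD of three experiments.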

[2] = Selectivity index, ratio of IC50 for human MCF7 cells to IC50 for chloroquine-sensitive Plasmodium falciparum 3D7; format: toxicity, cell-based; conditions: read-out: Selectivity Index
[3] = Selectivity index, ratio of IC50 for human MCF7 cells to IC50 for chloroquine-resistant Plasmodium falciparum Dd2; format: toxicity, cell-based; conditions: read-out: Selectivity Index
Plasmodium falciparum [4] = assay: Antimalarial activity against chloroquine-resistant Plasmodium falciparum Dd2 infected in erythrocytes after 48 hrs by SYBR Green 1-based fluorescence assay; format: functional, organism-based; conditions: Dd2, 48 h; how it was run: as §1

SMILES	IC50 (Plasmodium falciparum [1]) [µM]	IC50 (MCF7) [µM]	selectivity ratio [2]	selectivity ratio [3]	IC50 (Plasmodium falciparum [4]) [µM]
CC(C)=C[C@H](O)C[C@@H](C)[C@H]1CC[C@@]2(C)[C@@H]3C(=O)C=C4[C@@H](CC[C@H](O)C4(C)C)[C@]3(C)CC[C@]12C [BALSAMINOL E]	20.4	44.2	2.2	2.3	19.6
C[C@H](C/C=C/C(C)(C)O)[C@H]1CC[C@@]2(C)[C@@H]3[C@@H](O)C=C4[C@@H](CC[C@H](O)C4(C)C)[C@]3(C)C[C@@H](O)[C@]12C [CUCURBALSAMINOL A]	13.2	> 133	> 10.1	> 7.6	17.6
C[C@H](C/C=C/C(C)(C)O)[C@H]1CC[C@@]2(C)[C@@H]3[C@@H](O)C=C4[C@@H](CC[C@H](O)C4(C)C)[C@]3(C)CC[C@]12C	30.6		1.5	0.9	50.1
CO[C@H]1C=C2[C@@H](CC[C@H](O)[C@]2(C)CO)[C@]2(C)CC[C@]3(C)[C@@H]([C@H](C)C[C@@H](O)C=C(C)C)CC[C@@]3(C)[C@H]12 [BALSAMINOL B]	15.2	31	2	1.7	17.9
CC(C)=CC(=O)C[C@@H](C)[C@H]1CC[C@@]2(C)[C@@H]3C(=O)C=C4[C@@H](CC[C@H](O)[C@]4(C)CO)[C@]3(C)CC[C@]12C [BALSAMINOL C]	19.6	70.5	3.6	3.2	22.4
CC(C)=C[C@H](O)C[C@@H](C)[C@H]1CC[C@@]2(C)[C@@H]3C=C[C@@]45OC[C@]3(CC[C@]12C)[C@@H]4CC[C@H](O)C5(C)C [KARAVILAGENIN E]	7.4		4.2	3.7	8.2
CC(=O)C[C@@H](C)[C@H]1CC[C@@]2(C)[C@@H]3C(=O)C=C4[C@@H](CC[C@H](O)[C@]4(C)CO)[C@]3(C)CC[C@]12C [BALSAMINOL D]	25.9	> 133	> 5.1	> 2.9	45.6
COC(C)(C)/C=C/C[C@@H](C)[C@H]1CC[C@@]2(C)[C@@H]3[C@@H](O[C@H]4O[C@@H](CO)[C@H](O)[C@H](O)[C@@H]4O)C=C4[C@@H](CC[C@H](O)C4(C)C)[C@]3(C)CC[C@]12C [BALSAMINOSIDE A]	4.6	19	4.2	4.7	4
C[C@H](C/C=C/C(C)(C)O)[C@H]1CC[C@@]2(C)[C@@H]3[C@@H](O)C=C4[C@@H](CC[C@H](O)[C@]4(C)CO)[C@]3(C)CC[C@]12C [BALSAMINAGENIN A]	19.1	65.1	3.4	2.4	27.3
CO[C@H]1C=C2[C@@H](CC[C@H](O)C2(C)C)[C@]2(C)C[C@@H](O)[C@]3(C)[C@@H]([C@H](C)C/C=C/C(C)(C)O)CC[C@@]3(C)[C@H]12	17.7	55.4	3.1	2	28.3
C=C(C)[C@@H](O)[C@H](O)C[C@@H](C)[C@H]1CC[C@@]2(C)[C@@H]3[C@@H](O)C=C4[C@@H](CC[C@H](O)[C@]4(C)CO)[C@]3(C)CC[C@]12C [BALSAMINAPENTAOL A]	14.6		3.2	1.4	33
COC(C)(C)/C=C/C[C@@H](C)[C@H]1CC[C@@]2(C)[C@@H]3[C@@H](O)C=C4[C@@H](CC[C@H](O)[C@]4(C)CO)[C@]3(C)CC[C@]12C [BALSAMINAGENIN B]	18.7	34	1.8	1.8	19.2
CC(C)=C[C@H](O)C[C@@H](C)[C@H]1CC[C@@]2(C)[C@@H]3[C@@H](O)C=C4[C@@H](CC[C@H](O)[C@]4(C)CO)[C@]3(C)CC[C@]12C [BALSAMINOL A]	17.1		2.3	1.7	23.5
